# Calls of active or inactive are those of the source. The rule behind the calls is not given here.
# Tests used:
# [1] = biological target: T1, CREB-binding protein/Histone acetyltransferase p300 (Homo sapiens) (UniProt Q09472+Q92793); assay: Protac activity at p300/CBP degradation in human MM1.S cells assessed as amount p300 remaining at 10 uM incubated for 24 hrs by pulldown-based Western blot analysis; format: cell-based
# How it was run: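 MM1.S cells at 2 × 10^6 cells/well in RPMI 1640, pre-incubated 24 h at 37 °C, 5% CO2, then exposed 24 h at 1, 5 or 10 µM. RIPA lysates run on 3–8% tris-acetate SDS gels and probed for p300 and β-actin. Band intensity expressed relative to the lane's DMSO vehicle and β-actin loading control.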
# [2] = system: MM1.S; assay: Antiproliferative activity against human MM1.S cells assessed as reduction in cell proliferation incubated for 72 hrs by MTS assay; format: functional, cell-based
# How it was run: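 MM1.S cells seeded at 2 × 10^5 cells/well, exposed 72 h in triplicate across 12.5–500 nM. Proliferation read by MTS dye absorbance. EC50 fitted with an [inhibitor] vs. normalized response model; uncertainty given as standard error.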
# [3] = biological target: T1, CREB-binding protein/Histone acetyltransferase p300 (Homo sapiens); assay: Binding affinity to p300/CBP in human OPM-2 cell lysate assessed as p300 pull down and measured after 12 hrs by pulldown-based Western blot analysis; format: subcellular
# How it was run: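 Biotinylated ligands coupled to streptavidin magnetic beads for 3 h at room temperature in 50 mM Tris pH 7.5, 300 mM NaCl, 0.05% NP40. Beads then incubated with OPM2 cell lysate overnight at 4°C, washed in binding buffer, boiled off in SDS loading buffer. Bound p300 detected by SDS-PAGE and anti-p300 immunoblot.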
# T1 sequence (Q09472 whole entry, looked up): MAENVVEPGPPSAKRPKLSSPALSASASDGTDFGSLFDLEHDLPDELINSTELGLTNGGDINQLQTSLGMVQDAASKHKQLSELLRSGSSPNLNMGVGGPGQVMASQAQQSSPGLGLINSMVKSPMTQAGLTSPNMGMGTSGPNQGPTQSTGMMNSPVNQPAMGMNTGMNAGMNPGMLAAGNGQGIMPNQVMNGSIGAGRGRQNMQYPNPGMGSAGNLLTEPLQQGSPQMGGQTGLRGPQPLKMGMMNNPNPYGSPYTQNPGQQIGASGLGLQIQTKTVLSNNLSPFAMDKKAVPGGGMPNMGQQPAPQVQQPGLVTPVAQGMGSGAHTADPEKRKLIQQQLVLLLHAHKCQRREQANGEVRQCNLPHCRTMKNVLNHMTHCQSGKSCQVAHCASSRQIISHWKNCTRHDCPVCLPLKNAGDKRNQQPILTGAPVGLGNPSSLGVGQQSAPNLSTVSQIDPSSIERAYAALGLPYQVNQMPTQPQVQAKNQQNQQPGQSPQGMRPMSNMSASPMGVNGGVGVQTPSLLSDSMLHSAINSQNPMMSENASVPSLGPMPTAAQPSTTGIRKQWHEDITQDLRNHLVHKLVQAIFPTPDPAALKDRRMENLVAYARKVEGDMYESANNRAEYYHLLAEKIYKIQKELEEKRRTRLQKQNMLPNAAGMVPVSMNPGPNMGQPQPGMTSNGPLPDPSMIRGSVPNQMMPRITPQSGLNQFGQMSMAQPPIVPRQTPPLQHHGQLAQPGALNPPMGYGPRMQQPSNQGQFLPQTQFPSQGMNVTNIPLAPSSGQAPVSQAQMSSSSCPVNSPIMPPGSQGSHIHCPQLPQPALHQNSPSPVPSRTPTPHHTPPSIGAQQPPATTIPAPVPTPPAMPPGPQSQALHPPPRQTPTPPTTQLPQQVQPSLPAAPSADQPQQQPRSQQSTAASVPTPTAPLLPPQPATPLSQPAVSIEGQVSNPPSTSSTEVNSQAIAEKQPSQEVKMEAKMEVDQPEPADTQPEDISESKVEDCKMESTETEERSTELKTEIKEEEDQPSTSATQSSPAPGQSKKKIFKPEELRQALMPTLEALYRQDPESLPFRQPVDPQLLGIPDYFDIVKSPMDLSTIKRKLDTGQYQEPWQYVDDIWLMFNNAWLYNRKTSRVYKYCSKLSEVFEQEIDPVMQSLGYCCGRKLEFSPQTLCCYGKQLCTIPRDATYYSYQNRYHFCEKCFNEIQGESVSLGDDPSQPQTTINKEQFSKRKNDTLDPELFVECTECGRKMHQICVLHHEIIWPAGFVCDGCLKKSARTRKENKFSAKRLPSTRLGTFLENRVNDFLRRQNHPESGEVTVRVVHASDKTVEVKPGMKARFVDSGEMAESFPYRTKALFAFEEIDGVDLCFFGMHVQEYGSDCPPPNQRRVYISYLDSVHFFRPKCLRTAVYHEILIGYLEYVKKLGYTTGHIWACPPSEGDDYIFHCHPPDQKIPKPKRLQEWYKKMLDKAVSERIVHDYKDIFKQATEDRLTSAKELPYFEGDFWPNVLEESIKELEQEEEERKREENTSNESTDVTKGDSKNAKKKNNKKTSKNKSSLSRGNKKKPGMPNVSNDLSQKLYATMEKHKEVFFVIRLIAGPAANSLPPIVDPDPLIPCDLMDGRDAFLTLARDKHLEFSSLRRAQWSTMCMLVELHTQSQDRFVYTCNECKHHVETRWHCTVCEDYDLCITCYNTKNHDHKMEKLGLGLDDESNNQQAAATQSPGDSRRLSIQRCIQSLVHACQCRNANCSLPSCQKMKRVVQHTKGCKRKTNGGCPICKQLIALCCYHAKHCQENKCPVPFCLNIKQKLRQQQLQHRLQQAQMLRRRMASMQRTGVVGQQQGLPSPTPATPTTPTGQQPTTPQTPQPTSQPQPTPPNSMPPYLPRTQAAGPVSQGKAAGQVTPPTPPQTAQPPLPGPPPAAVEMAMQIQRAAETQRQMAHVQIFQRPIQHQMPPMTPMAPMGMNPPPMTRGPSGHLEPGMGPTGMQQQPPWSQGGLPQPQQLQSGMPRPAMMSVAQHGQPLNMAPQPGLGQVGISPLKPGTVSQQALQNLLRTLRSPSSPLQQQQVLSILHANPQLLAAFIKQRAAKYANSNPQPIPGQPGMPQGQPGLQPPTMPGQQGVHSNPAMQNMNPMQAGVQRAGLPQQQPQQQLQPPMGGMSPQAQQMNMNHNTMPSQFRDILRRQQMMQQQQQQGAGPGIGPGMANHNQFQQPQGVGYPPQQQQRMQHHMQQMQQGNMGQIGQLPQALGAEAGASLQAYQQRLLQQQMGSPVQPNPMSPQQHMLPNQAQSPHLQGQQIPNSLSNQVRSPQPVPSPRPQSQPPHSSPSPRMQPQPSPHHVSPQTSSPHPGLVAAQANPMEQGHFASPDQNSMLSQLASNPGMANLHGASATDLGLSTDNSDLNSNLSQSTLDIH
# T1 sequence (Q92793 whole entry, looked up): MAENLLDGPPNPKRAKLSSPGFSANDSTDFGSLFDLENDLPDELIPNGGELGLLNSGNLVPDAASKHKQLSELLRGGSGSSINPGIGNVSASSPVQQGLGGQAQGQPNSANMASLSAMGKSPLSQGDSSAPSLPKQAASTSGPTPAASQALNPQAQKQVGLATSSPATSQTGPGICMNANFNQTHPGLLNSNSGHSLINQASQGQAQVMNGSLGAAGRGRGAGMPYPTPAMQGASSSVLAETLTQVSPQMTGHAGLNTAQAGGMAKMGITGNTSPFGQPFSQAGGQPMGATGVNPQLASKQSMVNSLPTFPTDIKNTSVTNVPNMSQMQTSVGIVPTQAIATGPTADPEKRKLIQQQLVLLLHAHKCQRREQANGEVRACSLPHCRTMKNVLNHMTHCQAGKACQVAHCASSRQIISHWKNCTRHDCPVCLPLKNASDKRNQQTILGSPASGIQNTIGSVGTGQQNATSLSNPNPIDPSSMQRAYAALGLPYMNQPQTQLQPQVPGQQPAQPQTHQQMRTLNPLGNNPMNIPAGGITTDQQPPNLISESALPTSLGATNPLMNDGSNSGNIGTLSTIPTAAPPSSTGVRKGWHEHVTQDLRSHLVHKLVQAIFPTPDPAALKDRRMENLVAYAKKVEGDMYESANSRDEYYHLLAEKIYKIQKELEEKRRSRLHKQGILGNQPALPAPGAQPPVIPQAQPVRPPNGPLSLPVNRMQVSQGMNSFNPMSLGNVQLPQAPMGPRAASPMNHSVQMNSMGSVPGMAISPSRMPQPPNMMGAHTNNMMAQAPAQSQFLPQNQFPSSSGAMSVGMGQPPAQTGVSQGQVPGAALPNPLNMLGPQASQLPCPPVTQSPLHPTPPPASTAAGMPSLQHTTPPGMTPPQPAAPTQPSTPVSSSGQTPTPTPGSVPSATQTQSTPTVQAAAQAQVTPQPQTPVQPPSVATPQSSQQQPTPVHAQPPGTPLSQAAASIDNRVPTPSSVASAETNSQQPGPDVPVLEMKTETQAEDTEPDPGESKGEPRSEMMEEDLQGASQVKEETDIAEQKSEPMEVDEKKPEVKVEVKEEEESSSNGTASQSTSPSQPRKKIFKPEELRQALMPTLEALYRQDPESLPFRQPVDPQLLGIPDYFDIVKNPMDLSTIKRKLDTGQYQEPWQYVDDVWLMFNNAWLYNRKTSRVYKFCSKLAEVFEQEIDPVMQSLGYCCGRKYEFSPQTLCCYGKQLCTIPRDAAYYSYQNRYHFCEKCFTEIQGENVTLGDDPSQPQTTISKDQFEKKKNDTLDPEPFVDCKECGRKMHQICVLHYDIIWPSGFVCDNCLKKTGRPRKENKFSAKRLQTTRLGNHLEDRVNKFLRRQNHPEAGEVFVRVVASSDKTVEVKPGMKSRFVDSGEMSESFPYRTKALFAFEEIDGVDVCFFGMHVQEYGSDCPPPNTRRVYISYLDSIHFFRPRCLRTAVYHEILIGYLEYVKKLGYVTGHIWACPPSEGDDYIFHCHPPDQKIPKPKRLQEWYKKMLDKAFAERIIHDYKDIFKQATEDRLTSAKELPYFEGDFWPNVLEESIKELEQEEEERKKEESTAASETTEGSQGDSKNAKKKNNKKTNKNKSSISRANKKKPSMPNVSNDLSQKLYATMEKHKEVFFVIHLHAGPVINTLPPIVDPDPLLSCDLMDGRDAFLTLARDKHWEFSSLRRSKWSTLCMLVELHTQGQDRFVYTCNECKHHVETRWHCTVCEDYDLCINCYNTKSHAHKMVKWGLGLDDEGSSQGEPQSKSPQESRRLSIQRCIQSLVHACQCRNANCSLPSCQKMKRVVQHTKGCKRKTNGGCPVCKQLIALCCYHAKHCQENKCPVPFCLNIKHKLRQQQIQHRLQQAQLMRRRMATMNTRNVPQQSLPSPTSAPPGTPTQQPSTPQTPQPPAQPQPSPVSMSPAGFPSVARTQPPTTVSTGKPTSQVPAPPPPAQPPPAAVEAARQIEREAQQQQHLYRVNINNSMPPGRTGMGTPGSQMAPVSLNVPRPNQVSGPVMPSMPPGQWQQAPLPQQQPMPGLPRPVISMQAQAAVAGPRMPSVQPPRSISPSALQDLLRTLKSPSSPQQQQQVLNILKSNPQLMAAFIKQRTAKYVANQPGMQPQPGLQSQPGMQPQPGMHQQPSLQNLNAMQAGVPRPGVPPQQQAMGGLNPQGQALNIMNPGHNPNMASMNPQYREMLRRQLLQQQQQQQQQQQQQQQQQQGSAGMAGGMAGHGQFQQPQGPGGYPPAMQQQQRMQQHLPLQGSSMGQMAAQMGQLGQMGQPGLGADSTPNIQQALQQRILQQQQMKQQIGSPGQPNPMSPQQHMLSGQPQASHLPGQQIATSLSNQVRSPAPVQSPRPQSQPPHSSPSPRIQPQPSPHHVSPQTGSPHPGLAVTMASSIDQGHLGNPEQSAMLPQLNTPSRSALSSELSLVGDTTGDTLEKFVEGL
smiles,measurement,setting,value
C[C@H](N(Cc1ccc(F)cc1)C(=O)CN1C(=O)O[C@@]2(CCc3cc(NC(=O)NCCCCNc4cccc5c4C(=O)N(C4CCC(=O)NC4=O)C5=O)ccc32)C1=O)C(F)(F)F (stereo partly drawn),Activity,[1],42%
C[C@H](N(Cc1ccc(F)cc1)C(=O)CN1C(=O)O[C@@]2(CCc3cc(NC(=O)NCCOCCOCCNc4cccc5c4C(=O)N(C4CCC(=O)NC4=O)C5=O)ccc32)C1=O)C(F)(F)F (stereo partly drawn),EC50,[2],294 nM
same,Activity,[1],49%
C[C@H](N(Cc1ccc(F)cc1)C(=O)CN1C(=O)O[C@@]2(CCc3cc(NC(=O)NCCOCCOCCOCCNc4cccc5c4C(=O)N(C4CCC(=O)NC4=O)C5=O)ccc32)C1=O)C(F)(F)F (stereo partly drawn),Activity,[1],18%
CNC(=O)Nc1ccc2c(c1)CC[C@@]21OC(=O)N(CC(=O)N(Cc2ccc(F)cc2)[C@@H](C)C(F)(F)F)C1=O [A-485],EC50,[2],139 nM
same,Activity,[3],Active
C[C@H](N(Cc1ccc(F)cc1)C(=O)CN1C(=O)O[C@@]2(CCc3cc(NC(=O)NCCOCCOCCOCCOCCNc4cccc5c4C(=O)N(C4CCC(=O)NC4=O)C5=O)ccc32)C1=O)C(F)(F)F (stereo partly drawn),EC50,[2],422 nM
same,Activity,[1],9%

# Reference: ChEMBL document CHEMBL5107978, “Identification of ligand linkage vectors for the development of p300/CBP degraders” (RSC Med Chem, 2022)
